The source of these data is ChEMBL document CHEMBL3102809, “Investigation of fluorinated and bifunctionalized 3-phenylchroman-4-one (isoflavanone) aromatase inhibitors” (Bioorg Med Chem, 2014).

SMILES strings stand for the structures. Activity calls are given as the source filed them. No cut-off for these calls is given here.

Test [1] relates to MCF7. Briefly: Cytotoxicity against estrogen-dependent human MCF7 cells after 72 hrs by MTT assay. The settings on record: for IC50: MCF7, 72 h. It counts as functional, cell-based.
In test [2] the target is T1, Aromatase (Homo sapiens, UniProt P11511).
T1 sequence (P11511 whole entry): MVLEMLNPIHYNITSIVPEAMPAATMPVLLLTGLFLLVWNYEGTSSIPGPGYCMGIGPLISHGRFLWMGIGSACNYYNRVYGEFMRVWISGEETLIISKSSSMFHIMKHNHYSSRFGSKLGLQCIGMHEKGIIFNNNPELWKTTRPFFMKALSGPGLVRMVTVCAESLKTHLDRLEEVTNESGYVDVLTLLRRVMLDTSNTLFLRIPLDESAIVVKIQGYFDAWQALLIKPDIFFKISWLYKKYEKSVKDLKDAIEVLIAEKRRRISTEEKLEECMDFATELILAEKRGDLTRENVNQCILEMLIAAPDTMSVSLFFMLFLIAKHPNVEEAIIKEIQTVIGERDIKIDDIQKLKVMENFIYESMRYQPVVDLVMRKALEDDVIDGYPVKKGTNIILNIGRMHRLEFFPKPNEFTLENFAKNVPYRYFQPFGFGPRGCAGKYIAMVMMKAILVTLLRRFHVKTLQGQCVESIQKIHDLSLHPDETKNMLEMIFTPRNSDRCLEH
Briefly: Inhibition of human recombinant aromatase expressed in baculovirus-infected cell system using 7-methoxy-trifluoromethylcoumarin as substrate after 30 mins by fluorescence assay.

The nature of test [3]: Ratio of IC50 for human MCF7 cells to IC50 for human recombinant aromatase.
In test [4] the target is T1, Aromatase.
For test [5], the system named is MCF7. The test can be described thus: Cytotoxicity against […] human MCF7 cells after 72 hrs by MTT assay. It counts as functional, cell-based. Put shortly:
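MCF-7 cells were raised without estrogen and without phenol red. They were seeded at 15,000/well, incubated overnight at 37 °C, then treated 72 h with freshly dissolved compounds. Viability was read by MTT (4 h), with DMSO solubilization and absorbance at 570 nm, and IC50 was calculated.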
In general terms: Tetrazolium dyes change colour on reduction, which living cells bring about.

`O=C1c2ccccc2OCC1c1ccc(-c2ccccc2)cc1` (configuration not stated): the “growth inhibition (GI)” value with MCF7 [1] was “inactive”. As to `O=C1c2c(ccc3ccccc23)OCC1c1ccc(Oc2ccccc2)cc1` (configuration not stated), the half-inhibitory concentration (IC50) (as a rule, the concentration that gives 50% inhibition) on Aromatase [2] (read-out: IC50) was 190 µM. Take `O=C1c2ccccc2OCC1c1ccc(F)cc1` (configuration not stated): the “Ratio IC50” value in test [3] was 2. Further, the IC50 on Aromatase [2] (read-out: IC50) was 33 µM. For `O=C1c2cc(Br)ccc2OCC1c1ccccc1` (configuration not stated), in the test with MCF7 [1], the IC50 was found to be 100 µM. In the case of `O=C1c2ccccc2OCC1c1ccccc1F` (configuration not stated), in test [3], the “Ratio IC50” value came to 2. The IC50 on Aromatase [2] (read-out: IC50) amounted to 24 µM. In the case of `O=C1c2cc(F)ccc2OCC1c1cccnc1` (configuration not stated), the IC50 on Aromatase [2] (read-out: IC50) came out at 0.8 µM. Also, in the test with MCF7 [1], the “growth inhibition (GI)” value is “inactive”. Consider `O=C1c2ccccc2OCC1c1cccc(F)c1` (configuration not stated), for which, in test [3], the “Ratio IC50” value turned out to be 2. Moreover, the IC50 at Aromatase [2] (read-out: IC50) was determined as 35 µM.

On to `O=C1c2ccccc2OCC1c1cc(F)cc(F)c1` (configuration not stated), for which the IC50 at Aromatase [2] (read-out: IC50) came to 20 µM.

As to `O=C1c2cc(F)cc(F)c2OCC1c1ccccc1` (configuration not stated), the “Ratio IC50” value in test [3] stood at 2. Further, the half-inhibitory concentration (IC50) result at Aromatase [2] is “Not Active”.

In the test with MCF7 [1], `O=C1c2ccccc2OCC1c1cccnc1` (configuration not stated) showed an IC50 of 31 µM. Consider `O=C1c2ccccc2OCC1c1ccc(C(F)(F)F)cc1` (configuration not stated), for which the “Ratio IC50” value in test [3] is recorded as 2. For the same compound, the IC50 entry on Aromatase [2] is reported as “Not Active”. For `O=C1c2cccc(F)c2OCC1c1cccnc1` (configuration not stated), the IC50 stood at 67.1 µM on Aromatase [2] (read-out: IC50) and 43 µM in the test with MCF7 [1]. As for `O=C1c2cccc(F)c2OCC1c1ccccc1` (configuration not stated), the “Ratio IC50” value in test [3] came out at 2. In addition, the IC50 on Aromatase [2] (read-out: IC50) came to 15 µM. `O=c1c(-c2ccccc2)coc2ccccc12` [ISOFLAVONE]: the IC50 result against Aromatase [4] is on record as “Not Active”.

Consider `O=C1c2cc(F)ccc2OCC1c1ccccc1` (configuration not stated), for which, in test [3], the “Ratio IC50” value stood at 2. In the case of `COc1ccc2c(c1)C(=O)C(c1ccc(Oc3ccccc3)cc1)CO2` (configuration not stated), the IC50 result at Aromatase [2] is reported as “Not Active”. Turning to `COc1ccc2c(c1)C(=O)C(c1cccnc1)CO2` (configuration not stated), at Aromatase [2] (read-out: IC50), the IC50 was 2.5 µM. Moreover, the “growth inhibition (GI)” value in the test on MCF7 [1] and in the test on MCF7 [5] was “inactive” each time.
